Only some compounds are listed: those with a hit (about 1.6% of all), similar ones and a draw of the others.
TLR9-MyD88 block: inhibitors of human TLR9-MyD88 binding; CHO BLA complementation TLR9-MyD88, CCF4 FRET ratio; inhibition, % at 4.98 µM; 0.21% of 340,000 active; Q9NR96+Q99836;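 active means inhibition above the mean over all tested compounds plus 3 SD, cut at about 21% in these data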;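 further: 0% = DMSO only wells and 100% = clavulanate BLA inhibitor control wells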
NOD2 RIPK2 PPI: blocks binding of human NOD2 to RIPK2; O43353; CHO BLA complementation NOD2-RIPK2, CCF4 ratio; inhibition, % at 4.98 µM; 0.38% of 360,000 active; AID 624267; in the data active means inhibition above about 21%;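 further: 0% = vehicle only and 100% = reference blocker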
ABHD5-PLIN5 inh: ABHD5-PLIN5 protein interaction inhibition | Q00G26+Q8WTS1 | Split G. princeps luciferase complementation, luminescence, 4 h | inhibition, % at 4 µM | 0.78% of 360,000 active | AID 602281;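 active means inhibition above the mean inhibition across every tested compound plus 3 SD, cut at about 22% in these data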;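 further: 0% = DMSO only wells and the 100% control is not disclosed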
B2AR ag: activates human beta-2 adrenergic receptor causing internalization. P07550. Am2.2-beta2AR cells, FAP receptor internalization, flow cytometry. AID 504454. response, % (concentration not given with the values). 0.43% of 340,000 active;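 active means response above a set limit, near 3 SD of response in nonfluorescent compounds, cut at about 42% in these data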
TLR4 MyD88 comp: inhibitors of human TLR4-MyD88 binding. O00206+Q99836. inhibition, % at 8.4 µM. 0.18% of 200,000 active. HeLa CL3-4 TLR4/MyD88 BLA complementation, FRET ratio; in the data active means inhibition above about 25%;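 further: 0% = vehicle and 100% = reference inhibitor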
Dynein cargo inh: dynein cargo transport inhibition; 3617.4 mouse cells, GR-EGFP nuclear translocation imaging; test concentration mostly 20 µM; stimulated with dexamethasone, 1 µM; hits give low values; z-score, hits read low; 0.47% of 220,000 active; AID 1381;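 active means plate z-score of nuclear minus cytoplasmic receptor signal below a set negative limit, without overly bright fluorescence or cell loss, cut at about -3.5 in these data, passing the limit was not always enough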;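 further: z-score of nuclear minus cytoplasmic ring GR-EGFP intensity difference per well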
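medium = tetracycline-free induction medium containing charcoal-stripped FBS | probe or stimulus = dexamethasone, 1.0 µM final | timing = 48 h induction, then 1 h compound, then 30 min agonist, 37 °C | detection = automated 10x imaging of fixed Hoechst-stained cells | read-out basis = nuclear versus cytoplasmic GR-EGFP signal, averaged per well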
ABHD5 PLIN5 conf: confirmation of human ABHD5-PLIN5 interaction inhibitors. shares compounds with ABHD5-PLIN5 inh. biochemical ABHD5-PLIN5 interaction, luminescence. inhibition, % at 4 µM. 67% of 2,200 active. AID 651612; in the data active means inhibition above about 23%;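 further: 0% = DMSO vehicle wells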
HNF4 counter: counter-screen for ABHD5-PLIN5 inhibitors: HNF4 split-luciferase | 77% of 2,200 active | shares compounds with ABHD5-PLIN5 inh | HNF4 dimerization, luminescence, biochemical | inhibition, % at 4 µM | AID 651674;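 active means mean inhibition across replicate wells exceeding the computed hit threshold, cut at about 13% in these data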;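 further: light from luciferase halves that rejoin when HNF4 fusion proteins dimerize; 0% = DMSO only wells and the 100% control is not given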
Target sequence (P41235 whole entry, looked up, the tested form may be a part): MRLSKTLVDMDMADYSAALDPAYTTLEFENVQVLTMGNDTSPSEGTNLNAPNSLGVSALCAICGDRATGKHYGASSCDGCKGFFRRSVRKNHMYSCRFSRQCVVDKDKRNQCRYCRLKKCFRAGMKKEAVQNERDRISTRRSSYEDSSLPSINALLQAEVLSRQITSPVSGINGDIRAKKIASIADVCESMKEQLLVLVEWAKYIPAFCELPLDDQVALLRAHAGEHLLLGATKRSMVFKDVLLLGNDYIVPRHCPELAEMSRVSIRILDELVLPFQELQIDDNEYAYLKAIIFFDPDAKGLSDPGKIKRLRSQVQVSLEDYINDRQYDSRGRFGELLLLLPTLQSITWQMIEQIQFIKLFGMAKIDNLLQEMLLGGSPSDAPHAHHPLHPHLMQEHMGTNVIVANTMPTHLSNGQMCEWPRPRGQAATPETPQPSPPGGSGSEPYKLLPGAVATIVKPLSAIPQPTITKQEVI
Active calls of the source: *; nt = not tested or not shown.

SMILES | TLR9-MyD88 block | NOD2 RIPK2 PPI | ABHD5-PLIN5 inh | B2AR ag | TLR4 MyD88 comp | Dynein cargo inh | ABHD5 PLIN5 conf | HNF4 counter
O=C(Nc1cccc2ccccc12)c1ccc2sc([C@H]3C[C@H](O)[C@@H](CO)O3)nc2c1 | nt | 5 | -12 | nt | nt | nt | nt | nt
Cc1ccc(C(=O)N(C)Cc2ccc(N3CCOCC3)cc2)cc1S(=O)(=O)NCc1ccccc1 | -2 | -9 | 2 | -12 | nt | nt | nt | nt
CCOC(=O)C1CCCN(C(=O)C(=O)c2cn(CC(=O)N3CCOCC3)c3ccccc23)C1 (configuration not stated) | -10 | -1 | -7 | 9 | nt | nt | nt | nt
COc1ccc(C(=O)Cn2nc(CNc3ccc(Br)cc3)[n+]3c2CCCCC3)cc1 | -8 | 3 | 37* | -5 | -22 | -0.29 | 23* | 14*
Cc1nnc(SCc2ccccc2)nc1/C=C/NOCc1ccc(Cl)cc1Cl | -1 | 4 | 26* | 1 | -4 | -0.13 | 15 | 25*
O=C1C(=O)C(Cl)=C(Cl)C(Cl)=C1Cl | nt | 3 | 27* | nt | nt | nt | 51* | 29*
CCCN1C=CC(=C/C=C(\C#N)C(=O)OCC)C=C1 | nt | nt | nt | nt | -17 | -0.75 | nt | nt
Cc1ccccc1NC(=O)C(=Cc1ccc(C(=O)O)cc1)C(=O)Nc1ccccc1C | -2 | 3 | 27* | 15 | -3 | -2.6 | 65* | 45*
CO[C@H]1CC[C@@]2(C)[C@@H](CC[C@@H]3[C@@H]2CC[C@@]2(C)[C@H]3C[C@H](C(=O)O)O[C@]23CCCO3)C1 | -2 | -2 | -4 | 2 | nt | nt | nt | nt
NC(=O)C1=C(c2ccccc2)c2ccccc2C1=O | -9 | 7 | 74* | 14 | nt | nt | 93* | 94*
O=c1c2ccccc2sn1-c1nccs1 | nt | 18 | 81* | 1 | 1 | -1.2 | 86* | 118*
CC(CCC(=O)NN)C1CCC2C3CCC4CC(O)CCC4(C)C3CCC12C (configuration not stated) | 3 | -6 | -2 | -7 | nt | nt | nt | nt
CCc1ccc(C(C)NC(=O)COC(=O)c2ccc(-n3cnnn3)cc2)cc1 (configuration not stated) | 0 | 3 | -6 | -2 | nt | nt | nt | nt
CC(C)CC(NC(=O)OCc1ccccc1)C(=O)NC(Cc1ccccc1)C(=O)CCl (configuration not stated) | -11 | -4 | 24* | 3 | nt | nt | 88* | 88*
Cn1cc(C(=O)N/N=C/C(Br)=C\c2ccccc2)ccc1=O | 1 | 4 | 26* | -5 | 4 | -0.37 | 7 | 26*
N#Cc1ccccc1OCc1cn(CC(=O)c2ccc(O)cc2)nn1 | -2 | -8 | 31* | -4 | nt | nt | 66* | 39*
Cc1cccc(NC(=O)CSc2nnc(-c3cnccn3)n2Cc2ccco2)c1 | -2 | 11 | 68* | -2 | 5 | -0.19 | 11 | 11
CSc1nc(-c2ccco2)nn1C(=O)c1cccs1 | 2 | 3 | 0 | -3 | -5 | -0.61 | nt | nt
S=C(NCCc1ccccn1)NC1CC2CCC1C2 (configuration not stated) | 4 | -3 | 62* | -9 | nt | -0.93 | 1 | -2
CN(C)C(=O)c1cccc(-c2cnc3c(NC=O)cc(-c4ccccc4Cl)cn23)c1 | nt | 6 | 24* | nt | nt | nt | 20 | 12
Fc1ccccc1CSc1nnc(-c2cnccn2)n1Cc1ccco1 | -5 | -18 | 0 | -2 | 0 | -1.2 | nt | nt
COc1ccc(NC(=S)N(CCCN2CCCC2)Cc2cccn2Cc2ccc(Cl)cc2)cc1Cl | 7 | 5 | 31* | 25 | 9 | 0.54 | 13 | -10
Cc1ccc(S(=O)(=O)N2C[C@H]3n4c(=O)ccc(=O)n4C[C@H](OC(=O)Nc4cccs4)[C@@]3(O)C2)cc1 | 2 | 0 | 35* | nt | nt | nt | 58* | 34*
Cc1ccc(Cn2nc(C)c(C(=O)NCC(c3cccs3)N3CCOCC3)c2Cl)cc1 (configuration not stated) | -4 | -1 | -7 | 7 | nt | nt | nt | nt
Cc1ccc(-c2csc(NC(=O)C[n+]3cc(-c4ccc(C)cc4)n4c3CCC4)n2)cc1 | 2 | -8 | 25* | 3 | nt | -0.12 | 10 | 3
SMILES | TLR9-MyD88 block | NOD2 RIPK2 PPI | ABHD5-PLIN5 inh | B2AR ag | TLR4 MyD88 comp | Dynein cargo inh | ABHD5 PLIN5 conf | HNF4 counter
CC(C)Cc1ccc(C(C)CC2=CCC(CN(C)C)C2=O)cc1 (configuration not stated) | -4 | -10 | 38* | 24 | nt | nt | 82* | 81*
CCNC(=O)CN(CCc1ccccc1)S(=O)(=O)c1ccc(OC)cc1 | -7 | 6 | 2 | 0 | 3 | 0.88 | nt | nt
COc1cccc(CN2C(=NC(=O)C3CCCO3)SC3CS(=O)(=O)CC32)c1 (configuration not stated) | -7 | 6 | 4 | nt | nt | nt | nt | nt
Cc1ccc([C@H]2C[C@@H](O)[C@H](n3cc(-c4ccc(F)cc4)nn3)CN2C(=O)C2CCCCC2)cc1 | -9 | 7 | -3 | nt | nt | nt | nt | nt
CC1CCC(C(C)C)C(OC(=O)Cn2c(-c3ccc(Cl)cc3)[n+](C)c3ccccc32)C1 (configuration not stated) | 6 | 1 | 34* | 19 | nt | 0.087 | 15 | 4
OC1CC2CCC(C1)N2CCCN1c2ccccc2Sc2ccc(Cl)cc21 (configuration not stated) | 4 | -5 | 27* | 30 | nt | nt | 18 | 16*
CCOC1=C2[C@@H](CN(S(=O)(=O)c3ccc(C)cc3)[C@H]2c2ccccc2Cl)[C@H]2C(=O)N(C(C)(C)C)C(=O)[C@H]2C1 | nt | -5 | -2 | nt | nt | nt | nt | nt
Cc1ccc2c(c1)c(C1=c3ccccc3=NC1=O)c(O)n2C | 12 | 12 | 33* | -3 | nt | nt | 88* | 108*
CN1CCN(C(=O)c2ccc(CNS(=O)(=O)c3cccc(Cl)c3)cc2)CC1 | 4 | 7 | 9 | -21 | nt | nt | nt | nt
CCOC(=O)N1CCN(C(=O)CCC(=O)c2ccc(OCC)cc2)CC1 | -2 | -4 | 0 | -9 | nt | nt | nt | nt

Screening results from PubChem.
